ChEMBL document CHEMBL1145775, “Development of potential antitumor agents. Synthesis and biological evaluation of a new set of sulfonamide derivatives as histone deacetylase inhibitors” (J Med Chem, 2003)
pIC50: −log10 of the molar value.

Columns and labels:
[1] = The relative effective concentration to induce same level of histone H4 acetylation of human T24 cells by MS-275 at 1 uM; format: functional, T-24
[2] = test system: A549; assay: Inhibitory concentration against lung A549 cell line; format: functional, cell-based; settings: Homo sapiens
Method in brief: (§1)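 MTT assay: cells exposed to a range of compound concentrations for 72 h at 37 °C, 5% CO2. MTT added at 0.5 mg/mL final for 4 h, then solubilized with DMF/SDS buffer (pH 4.7) overnight; absorbance at 570 with 630 reference. OD converted to cell numbers via a standard growth curve.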

[3] = test system: SW48; assay: Inhibitory concentration against colon SW48 cell line; format: functional, cell-based; settings: Homo sapiens; method in brief: as §1
[4] = test system: MDA-MB-231; assay: Inhibitory concentration against breast MDA-MB-231 cell line; format: functional, cell-based; settings: Homo sapiens; method in brief: as §1
[5] = test system: Fibroblast MRHF cell line; assay: Inhibitory concentration against normal fibroblast MRHF cell line; format: functional, cell-based; settings: Homo sapiens; method in brief: as §1
[6] = test system: HCT-116; assay: In vivo percent inhibitory activity of intraperitoneally administered compound (40 mg/kg/day) against mice […] with HCT116 tumor; format: functional, Homo sapiens
Method in brief: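 CD1 nude mice (18–22 g) implanted with 30 mg fragments of serially passaged A549 or HCT116 tumor; randomized at ~100 mm3 mean tumor volume, six per group. Daily intraperitoneal dosing (7 days/week) for 21 days, compound dissolved in DMSO; vehicle-only controls. Body weight and tumor volume monitored three times weekly; percent tumor growth inhibition versus vehicle.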

[7] = test system: MCF7; assay: Inhibitory concentration against breast MCF-7 cell line; format: functional, cell-based; settings: Homo sapiens; method in brief: as §1
[8] = test system: DU-145; assay: Inhibitory concentration against prostate DU145 cell line; format: functional, cell-based; settings: Homo sapiens; method in brief: as §1
[9] = test system: HCT-116; assay: Inhibitory concentration against colon HCT116 cell line; format: functional, cell-based; settings: Homo sapiens; method in brief: as §1
[10] = test system: T-24; assay: Inhibitory concentration against bladder T24 cell line; format: functional, cell-based; settings: Homo sapiens; method in brief: as §1
[11] = test system: HMEC; assay: Inhibitory concentration against normal epithelial HMEC cell line; format: functional, cell-based; settings: Homo sapiens; method in brief: as §1
[12] = test system: NCI-H446; assay: Inhibitory concentration against lung H446 cell line; format: functional, cell-based; settings: Homo sapiens; method in brief: as §1
[13] = molecular target: Histone deacetylase 1 (Homo sapiens, UniProt Q13547); assay: Inhibitory activity on partially purified recombinant human Histone deacetylase 1 (HDAC-1)
Sequence of Histone deacetylase 1 (Q13547 whole entry): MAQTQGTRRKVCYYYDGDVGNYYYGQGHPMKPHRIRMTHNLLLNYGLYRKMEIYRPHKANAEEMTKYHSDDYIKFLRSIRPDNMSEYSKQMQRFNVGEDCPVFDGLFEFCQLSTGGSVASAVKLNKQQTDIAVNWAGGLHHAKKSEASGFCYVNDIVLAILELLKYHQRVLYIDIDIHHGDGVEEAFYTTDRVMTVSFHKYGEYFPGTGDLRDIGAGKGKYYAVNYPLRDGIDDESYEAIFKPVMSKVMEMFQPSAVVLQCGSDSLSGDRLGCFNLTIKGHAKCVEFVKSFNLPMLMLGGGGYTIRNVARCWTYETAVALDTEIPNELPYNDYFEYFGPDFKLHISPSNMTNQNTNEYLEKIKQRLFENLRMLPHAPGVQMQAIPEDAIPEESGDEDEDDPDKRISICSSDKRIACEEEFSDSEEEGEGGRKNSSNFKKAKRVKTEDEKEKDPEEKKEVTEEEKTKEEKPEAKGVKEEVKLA

Q: With `Cc1ccc(S(=O)(=O)Nc2ccc(/C=C/C(=O)NO)cc2)cc1` as the molecule, how does the EC [1] read?
A: 10 µM

Q: With `Cc1ccc(S(=O)(=O)Nc2ccc(/C=C/C(=O)Nc3ccccc3N)cc2)cc1` as the molecule, how does the pIC50 [2] read?
A: 5.10

Q: And the pIC50 [3]?
A: 5.00

Q: And the pIC50 [4]?
A: 5.70

Q: And the pIC50 [5]?
A: < 4.43

Q: What about the Inhibition [6] of the same molecule?
A: 55%

Q: What about the pIC50 [7] of the same molecule?
A: 5.22

Q: And the pIC50 [8]?
A: 5.70

Q: What about the pIC50 [9] of the same molecule?
A: 5.40

Q: What about the pIC50 [10] of the same molecule?
A: 5.10

Q: And the pIC50 [11]?
A: < 4.43

Q: What about the pIC50 [12] of the same molecule?
A: 6.00

Q: With `O=C(/C=C/c1ccc(NS(=O)(=O)c2ccc(-c3ccccc3)cc2)cc1)NO` as the molecule, how does the EC [1] read?
A: 1 µM

Q: For `Nc1ccccc1NC(=O)/C=C/c1ccc(NS(=O)(=O)c2cccc3ccccc23)cc1`, which EC [1] is on record?
A: 10 µM

Q: And the pIC50 [13]?
A: 5.52

Q: With `Nc1ccccc1NC(=O)/C=C/c1ccc(NS(=O)(=O)c2ccc(-c3ccccc3)cc2)cc1` as the molecule, how does the pIC50 [2] read?
A: 4.74

Q: What about the pIC50 [3] of the same molecule?
A: 4.52

Q: And the pIC50 [4]?
A: 4.74

Q: What about the pIC50 [5] of the same molecule?
A: < 4.60

Q: And the EC [1]?
A: 15 µM

Q: What about the pIC50 [7] of the same molecule?
A: 4.54

Q: And the pIC50 [8]?
A: 4.82

Q: What about the pIC50 [9] of the same molecule?
A: 4.82

Q: What about the pIC50 [10] of the same molecule?
A: < 4.44

Q: And the pIC50 [11]?
A: < 4.44

Q: And the pIC50 [12]?
A: 5.10

Q: With `Nc1ccccc1NC(=O)c1ccc(CNC(=O)OCc2cccnc2)cc1` [ENTINOSTAT] as the molecule, how does the pIC50 [2] read?
A: 5.10

Q: And the pIC50 [3]?
A: 5.30

Q: What about the pIC50 [4] of the same molecule?
A: 5.52

Q: And the pIC50 [5]?
A: < 4.43

Q: And the pIC50 [7]?
A: 5.30

Q: What about the pIC50 [8] of the same molecule?
A: 6.00

Q: And the pIC50 [9]?
A: 6.22

Q: What about the pIC50 [10] of the same molecule?
A: 5.60

Q: What about the pIC50 [11] of the same molecule?
A: < 4.43

Q: And the pIC50 [12]?
A: 6.00

Q: With `COc1ccc(NS(=O)(=O)c2ccc(/C=C/C(=O)NO)cc2)cc1OC` as the molecule, how does the pIC50 [13] read?
A: 7.30

Q: For `Cc1ccc(NS(=O)(=O)c2ccc(/C=C/C(=O)NO)cc2)cc1`, which EC [1] is on record?
A: 1 µM

Q: And the pIC50 [13]?
A: 6.70

Q: With `Cc1ccc(NS(=O)(=O)c2ccc(/C=C/C(=O)Nc3ccccc3N)cc2)cc1` as the molecule, how does the pIC50 [2] read?
A: 5.02

Q: And the pIC50 [3]?
A: 5.19

Q: And the pIC50 [4]?
A: 5.05

Q: And the pIC50 [5]?
A: 4.47

Q: What about the Inhibition [6] of the same molecule?
A: 37%

Q: What about the pIC50 [7] of the same molecule?
A: 4.94

Q: What about the pIC50 [8] of the same molecule?
A: 5.15

Q: What about the pIC50 [9] of the same molecule?
A: 5.46

Q: What about the pIC50 [13] of the same molecule?
A: 5.70

Q: And the pIC50 [10]?
A: 5.19

Q: And the pIC50 [11]?
A: < 4.39

Q: And the pIC50 [12]?
A: 5.70

Q: What does the source list for `COc1ccc(NC(=O)Nc2ccc(/C=C/C(=O)NO)cc2)cc1OC`?
A: EC [1]: >25 µM; pIC50 [13]: 6.00

Q: Which EC [1] does the source give for `O=C(/C=C/c1ccc(NS(=O)(=O)c2cccc3ccccc23)cc1)NO` here?
A: 5 µM

Q: For `O=C(/C=C/c1ccc(NS(=O)(=O)c2cccc3oc4ccccc4c23)cc1)NO`, which EC [1] is on record?
A: 1 µM

Q: What about the pIC50 [13] of the same molecule?
A: 7.40

Q: With `COc1ccc(S(=O)(=O)Nc2ccc(/C=C/C(=O)Nc3ccccc3N)cc2)cc1` as the molecule, how does the pIC50 [2] read?
A: 5.00

Q: What about the pIC50 [3] of the same molecule?
A: 5.40

Q: And the pIC50 [4]?
A: 5.22

Q: What about the EC [1] of the same molecule?
A: 1 µM

Q: What about the pIC50 [7] of the same molecule?
A: 5.10

Q: What about the pIC50 [8] of the same molecule?
A: 5.30

Q: And the pIC50 [9]?
A: 5.60

Q: What about the pIC50 [13] of the same molecule?
A: 6.00

Q: What about the pIC50 [10] of the same molecule?
A: 5.10

Q: What about the pIC50 [11] of the same molecule?
A: 4.42

Q: What about the pIC50 [12] of the same molecule?
A: 5.70

Q: With `O=C(O)/C=C/c1ccc(NS(=O)(=O)c2ccc(-c3ccccc3)cc2)cc1` as the molecule, how does the pIC50 [13] read?
A: < 4.60

Q: For `COc1ccc(S(=O)(=O)Nc2ccc(/C=C/C(=O)NO)cc2)cc1`, which EC [1] is on record?
A: 5 µM

Q: With `Nc1ccccc1NC(=O)/C=C/C#Cc1ccc(NS(=O)(=O)c2ccccc2)cc1` as the molecule, how does the pIC50 [13] read?
A: 5.30

Q: Which results are given for `Nc1ccccc1NC(=O)/C=C/c1ccc(S(=O)(=O)Nc2ccc(-c3ccccc3)cc2)cc1`?
A: EC [1]: 5 µM; pIC50 [13]: 6.00

Q: For `CN(C)c1cccc2c(S(=O)(=O)Nc3ccc(/C=C/C(=O)NO)cc3)cccc12`, which EC [1] is on record?
A: 5 µM

Q: What about the pIC50 [13] of the same molecule?
A: 6.70

Q: With `CC(/C=C/C(=O)NO)=C\[C@@H](C)C(=O)c1ccc(N(C)C)cc1` [TRICHOSTATIN] as the molecule, how does the pIC50 [2] read?
A: 5.35

Q: What about the pIC50 [3] of the same molecule?
A: 5.30

Q: And the pIC50 [4]?
A: 5.46

Q: What about the pIC50 [5] of the same molecule?
A: 4.44

Q: And the pIC50 [7]?
A: 5.00

Q: What about the pIC50 [8] of the same molecule?
A: 5.46

Q: And the pIC50 [9]?
A: 6.05

Q: What about the pIC50 [10] of the same molecule?
A: 5.40

Q: What about the pIC50 [11] of the same molecule?
A: 4.49

Q: And the pIC50 [12]?
A: 5.82

Q: With `COc1ccc(NS(=O)(=O)c2ccc(/C=C/C(=O)Nc3ccccc3N)cc2)cc1OC` as the molecule, how does the pIC50 [13] read?
A: 5.52

Q: Which EC [1] does the source give for `Nc1ccccc1NC(=O)/C=C/c1ccc(NS(=O)(=O)c2cccc3oc4ccccc4c23)cc1` here?
A: 10 µM

Q: What about the pIC50 [13] of the same molecule?
A: 6.40

Q: With `O=C(/C=C/C#Cc1cccc(NS(=O)(=O)c2ccccc2)c1)NO` [OXAMFLATIN] as the molecule, how does the pIC50 [13] read?
A: 7.00

Q: Which EC [1] does the source give for `O=C(/C=C/c1ccc(NS(=O)(=O)c2cccc3cccnc23)cc1)NO` here?
A: 25 µM

Q: With `COc1ccc(S(=O)(=O)Nc2ccc(/C=C/C(=O)NO)cc2)cc1OC` as the molecule, how does the pIC50 [2] read?
A: 5.70

Q: And the pIC50 [3]?
A: 6.10

Q: What about the pIC50 [4] of the same molecule?
A: 6.15

Q: And the pIC50 [5]?
A: 5.30

Q: And the EC [1]?
A: 1 µM

Q: And the pIC50 [7]?
A: 5.82

Q: What about the pIC50 [8] of the same molecule?
A: 6.12

Q: What about the pIC50 [9] of the same molecule?
A: 6.70

Q: And the pIC50 [10]?
A: 5.70

Q: And the pIC50 [11]?
A: 4.70

Q: And the pIC50 [12]?
A: 6.40

Q: For `O=C(/C=C/c1ccc(S(=O)(=O)Nc2ccc(-c3ccccc3)cc2)cc1)NO`, which EC [1] is on record?
A: 1 µM
